Experimental data: ChEMBL document CHEMBL3259608, “Synthesis of a terphenyl substituted 4-aza-2,3-didehydropodophyllotoxin analogues as inhibitors of tubulin polymerization and apoptosis inducers” (Bioorg Med Chem, 2014)
The source made the active and inactive calls. The rule behind the calls is not given here.

Legend:
[1] = test system: ACHN; test: Anticancer activity against human ACHN cells after 48 hrs by MTT assay; format: functional, cell-based
Procedure, shortened: (§1)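 MTT assay: 1×10⁴ cells/well seeded in DMEM with 10% FBS, 24 h at 37°C in CO₂ before dosing. Compounds diluted in medium, vehicle control included, 48 h exposure. MTT (5 mg/mL stock) added for 4 h, formazan dissolved in DMSO, absorbance read at 540 nm. IC50 averaged from three individual experiments.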

[2] = test system: HeLa; test: Anticancer activity against human HeLa cells after 48 hrs by MTT assay; format: functional, cell-based; procedure, shortened: as §1
[3] = test system: HT-29; test: Anticancer activity against human HT-29 cells after 48 hrs by MTT assay; format: functional, cell-based; details: HT-29, 48 h; procedure, shortened: as §1
[4] = test system: A549; test: Anticancer activity against human A549 cells after 48 hrs by MTT assay; format: functional, cell-based; details: A549, 48 h; procedure, shortened: as §1
[5] = test system: DU-145; test: Anticancer activity against human DU145 cells after 48 hrs by MTT assay; format: functional, cell-based; details: DU-145, 48 h; procedure, shortened: as §1
[6] = test system: A549; test: Cell cycle arrest in human A549 cells assessed as accumulation at G2/M phase at 0.5 uM after 48 hrs by propidium iodide staining-based flow cytometric analysis (reference value: 11.73%); format: functional
[7] = test system: A549; test: Cell cycle arrest in human A549 cells assessed as accumulation at G2/M phase at 1 uM after 48 hrs by propidium iodide staining-based flow cytometric analysis (reference value: 11.73%); format: functional
[8] = test system: A549; test: Cell cycle arrest in human A549 cells assessed as accumulation at S phase at 0.5 uM after 48 hrs by propidium iodide staining-based flow cytometric analysis (reference value: 3.57%); format: functional
[9] = test system: A549; test: Cell cycle arrest in human A549 cells assessed as accumulation at G0/G1 phase at 1 uM after 48 hrs by propidium iodide staining-based flow cytometric analysis (reference value: 78.23%); format: functional
[10] = test system: A549; test: Cell cycle arrest in human A549 cells assessed as accumulation at S phase at 1 uM after 48 hrs by propidium iodide staining-based flow cytometric analysis (reference value: 3.57%); format: functional
[11] = test system: A549; test: Cell cycle arrest in human A549 cells assessed as accumulation at G0/G1 phase at 0.5 uM after 48 hrs by propidium iodide staining-based flow cytometric analysis (reference value: 78.23%); format: functional
[12] = test system: A549; test: Cell cycle arrest in human A549 cells assessed as accumulation at sub-G1 phase at 1 uM after 48 hrs by propidium iodide staining-based flow cytometric analysis (reference value: 6.47%); format: functional
[13] = test system: A549; test: Cell cycle arrest in human A549 cells assessed as accumulation at sub-G1 phase at 0.5 uM after 48 hrs by propidium iodide staining-based flow cytometric analysis (reference value: 6.47%); format: functional
[14] = test system: A549; test: Induction of apoptosis in human A549 cells assessed as nuclear condensation at 1 uM after 48 hrs by Hoechst staining-based fluorescence microscopic analysis; format: functional, cell-based
Procedure, shortened: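 10,000 A549 cells on coverslips, 24 h, then fresh medium with compound at 1 µM for 48 h. Vehicle control 0.001% DMSO. Hoechst 33258 added with 4% paraformaldehyde for 30 min at 37°C. Random fields imaged by fluorescence microscopy and scored qualitatively for chromatin condensation and nuclear fragmentation.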

[15] = test system: A549; test: Induction of apoptosis in human A549 cells assessed as caspase-3 activation at 1 to 2 uM after 48 hrs by ELISA relative to control; format: functional
Procedure, shortened: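 Colorimetric caspase-3 kit used. A549 cells treated 48 h at 1 and 2 µM, pelleted, washed in PBS, lysed 15 min, spun 15 min. Supernatant assayed by ELISA-based readout, fold change versus untreated control. Mean of two experiments, each in triplicate.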

[16] = biological target: T1, Tubulin (Homo sapiens) (UniProt P68371+Q9H4B7+P0DPH7+P68366+Q13509+Q71U36+P04350+Q3ZCM7+P07437+P68363+Q9BQE3+Q6PEY2+Q13885+Q9BVA1+Q9BUF5); test: Inhibition of alpha-tubulin polymerization in human A549 cells at 1 uM after 48 hrs by immunohistochemical analysis; format: cell-based
Procedure, shortened: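 A549 cells on coverslips treated 48 h at 1 µM. Fixed in 4% paraformaldehyde for 20 min, permeabilised with 0.2% Triton X-100 for 5 min, then methanol overnight. Blocked in 1% BSA, anti-α-tubulin (1:1000) 2 h at room temperature, FITC anti-mouse secondary 1 h. Microtubule network integrity examined by fluorescence microscopy.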

[17] = biological target: T1, Tubulin (Homo sapiens); test: Inhibition of tubulin (unknown origin) polymerization at 3 uM measured for 1 hr by fluorescence assay relative to control; format: protein-complex assay
Procedure, shortened: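 Tubulin polymerization kit, fluorescence-reporter based. Reaction in PEM buffer with GTP, with or without compound at 3 µM final. Reporter incorporation followed as fluorescence increase (excitation 360 nm, emission 420 nm) for 1 h at 37°C. Mean of two experiments, each in triplicate.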

[18] = test system: A549; test: Induction of apoptosis in human A549 cells assessed as DNA fragmentation at 1 uM after 48 hrs by agarose gel electrophoresis; format: functional, cell-based
Procedure, shortened: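 After 24 h settling, 1×10⁶ A549 cells/well treated 48 h at 1 µM. Pellet washed in PBS and lysed. Supernatant given SDS and RNase A for 2 h at 56°C, then proteinase K for 2 h at 37°C. DNA precipitated with ammonium acetate and cold ethanol at -80°C, washed in 80% ethanol, dissolved in TE. Laddering on 2% agarose gel.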

[19] = biological target: Tubulin; test: Inhibition of tubulin (unknown origin) polymerization measured for 1 hr by fluorescence assay; format: protein-complex assay, Homo sapiens

## O=C1OCC2=C1C(c1ccc(-c3ccc(-c4ccc(C(F)(F)F)cc4)cc3)cc1)c1cc3[nH]ccc3cc1N2 (stereo unspecified)
[1]
  IC50: 7.58 µM
[2]
  IC50: 16.6 µM
[3]
  IC50: 7.41 µM
[4]
  IC50: 10 µM
[5]
  IC50: 12.6 µM

## O=C1OCC2=C1C(c1ccc(-c3ccc(-c4cc(F)cc(F)c4)cc3)cc1)c1cc3[nH]ccc3cc1N2 (stereo unspecified)
[1]
  IC50: 5.75 µM
[2]
  IC50: 8.51 µM
[3]
  IC50: 6.45 µM
[4]
  IC50: 5.49 µM
[5]
  IC50: 8.7 µM

## O=C1OCC2=C1C(c1ccc(-c3ccc(-c4cc(F)c(F)c(F)c4)cc3)cc1)c1c(-c3ccccc3)n[nH]c1N2 (stereo unspecified)
[1]
  IC50: 7.52 µM
[2]
  IC50: 7.07 µM
[3]
  IC50: 6.45 µM
[4]
  IC50: 4.36 µM
[5]
  IC50: 6.5 µM

## O=C1OCC2=C1C(c1ccc(-c3ccc(-c4cc(F)cc(Cl)c4)cc3)cc1)c1c(ccc3cn[nH]c13)N2 (stereo unspecified)
[1]
  IC50: 9.33 µM
[2]
  IC50: 7.53 µM
[3]
  IC50: 9.42 µM
[4]
  IC50: 7.41 µM
[5]
  IC50: 12.6 µM

## COc1cc([C@@H]2c3cc4c(cc3[C@@H](O[C@@H]3O[C@@H]5CO[C@@H](C)O[C@H]5[C@H](O)[C@H]3O)[C@H]3COC(=O)[C@H]23)OCO4)cc(OC)c1O [ETOPOSIDE]
[1]
  IC50: 2.04 µM
[6]
  Activity: 20.09%
[2]
  IC50: 2.75 µM
[3]
  IC50: 1.47 µM
[7]
  Activity: 46.14%
[8]
  Activity: 4.24%
[9]
  Activity: 46.09%
[10]
  Activity: 3.76%
[11]
  Activity: 70.74%
[12]
  Activity: 4.01%
[4]
  IC50: 2.45 µM
[13]
  Activity: 4.93%
[5]
  IC50: 3.17 µM

## O=C1OCC2=C1C(c1ccc(-c3ccc(-c4ccc(OC(F)(F)F)cc4)cc3)cc1)c1c(ccc3cn[nH]c13)N2 (stereo unspecified)
[14]
  Activity: Active
[1]
  IC50: 0.95 µM
[6]
  Activity: 32.01%
[2]
  IC50: 1.24 µM
[15]
  fold change (FC): 3
[16]
  inhibition: Active
[3]
  IC50: 1 µM
[7]
  Activity: 58.23%
[8]
  Activity: 2.39%
[17]
  inhibition: 60.1%
[9]
  Activity: 38.41%
[10]
  Activity: 2.35%
[11]
  Activity: 64.52%
[12]
  Activity: 1.01%
[4]
  IC50: 0.87 µM
[18]
  Activity: Active
[13]
  Activity: 1.08%
[5]
  IC50: 0.98 µM
[19]
  IC50: 2.95 µM

## O=C1OCC2=C1C(c1ccc(-c3ccc(-c4ccc(C(F)(F)F)cc4)cc3)cc1)c1c(-c3ccccc3)n[nH]c1N2 (stereo unspecified)
[1]
  IC50: 5.24 µM
[2]
  IC50: 6.16 µM
[3]
  IC50: 8.51 µM
[4]
  IC50: 5.75 µM
[5]
  IC50: 6.45 µM

## O=C1OCC2=C1C(c1ccc(-c3ccc(-c4cc(F)c(F)c(F)c4)cc3)cc1)c1c(ccc3cn[nH]c13)N2 (stereo unspecified)
[1]
  IC50: 7.41 µM
[2]
  IC50: 5.49 µM
[3]
  IC50: 8.91 µM
[4]
  IC50: 3.98 µM
[5]
  IC50: 6.91 µM

## O=C1OCC2=C1C(c1ccc(-c3ccc(-c4ccc(F)cc4)cc3)cc1)c1c(ccc3cn[nH]c13)N2 (stereo unspecified)
[1]
  IC50: 1.47 µM
[2]
  IC50: 1.94 µM
[3]
  IC50: 1.69 µM
[4]
  IC50: 0.95 µM
[5]
  IC50: 1.44 µM

## O=C1OCC2=C1C(c1ccc(-c3ccc(-c4cc(F)c(F)c(F)c4)cc3)cc1)c1cc3[nH]ccc3cc1N2 (stereo unspecified)
[1]
  IC50: 6.45 µM
[2]
  IC50: 10.5 µM
[3]
  IC50: 6.6 µM
[4]
  IC50: 5.49 µM
[5]
  IC50: 13.2 µM

## COc1cc([C@@H]2c3cc4c(cc3[C@H](O)[C@H]3COC(=O)[C@H]23)OCO4)cc(OC)c1OC [PODOFILOX]
[1]
  IC50: 1.93 µM
[3]
  IC50: 2.29 µM
[17]
  inhibition: 52%
[4]
  IC50: 3.09 µM
[5]
  IC50: 3.21 µM

## O=C1OCC2=C1C(c1ccc(-c3ccc(-c4ccc(C(F)(F)F)cc4)cc3)cc1)c1c(ccc3cn[nH]c13)N2 (stereo unspecified)
[1]
  IC50: 2.75 µM
[2]
  IC50: 7.09 µM
[3]
  IC50: 2.39 µM
[4]
  IC50: 1.16 µM
[5]
  IC50: 4.89 µM

## O=C1OCC2=C1C(c1ccc(-c3ccc(-c4cc(F)cc(F)c4)cc3)cc1)c1c(-c3ccccc3)n[nH]c1N2 (stereo unspecified)
[1]
  IC50: 14.1 µM
[2]
  IC50: 8.12 µM
[3]
  IC50: 5.83 µM
[4]
  IC50: 6.72 µM
[5]
  IC50: 10 µM

## O=C1OCC2=C1C(c1ccc(-c3ccc(-c4ccc(F)cc4)cc3)cc1)c1cc3[nH]ccc3cc1N2 (stereo unspecified)
[1]
  IC50: 5.75 µM
[2]
  IC50: 9.54 µM
[3]
  IC50: 8.91 µM
[4]
  IC50: 4.36 µM
[5]
  IC50: 7.24 µM

## O=C1OCC2=C1C(c1ccc(-c3ccc(-c4cc(F)cc(Cl)c4)cc3)cc1)c1cc3[nH]ccc3cc1N2 (stereo unspecified)
[1]
  IC50: 2.95 µM
[2]
  IC50: 3.16 µM
[3]
  IC50: 8.7 µM
[4]
  IC50: 2.55 µM
[5]
  IC50: 4.78 µM

## O=C1OCC2=C1C(c1ccc(-c3ccc(-c4ccc(F)cc4)cc3)cc1)c1c(-c3ccccc3)n[nH]c1N2 (stereo unspecified)
[1]
  IC50: 2.18 µM
[2]
  IC50: 3.8 µM
[3]
  IC50: 3.31 µM
[4]
  IC50: 1.47 µM
[5]
  IC50: 4.16 µM

## O=C1OCC2=C1C(c1ccc(-c3ccc(-c4cc(F)cc(Cl)c4)cc3)cc1)c1c(-c3ccccc3)n[nH]c1N2 (stereo unspecified)
[1]
  IC50: 3.16 µM
[2]
  IC50: 6.02 µM
[3]
  IC50: 6.3 µM
[4]
  IC50: 2.88 µM
[5]
  IC50: 5.75 µM

## O=C1OCC2=C1C(c1ccc(-c3ccc(-c4cc(F)cc(F)c4)cc3)cc1)c1c(ccc3cn[nH]c13)N2 (stereo unspecified)
[14]
  Activity: Active
[1]
  IC50: 0.95 µM
[6]
  Activity: 24.56%
[2]
  IC50: 1.23 µM
[15]
  fold change (FC): 3
[16]
  inhibition: Active
[3]
  IC50: 1.02 µM
[7]
  Activity: 52.34%
[8]
  Activity: 4.39%
[17]
  inhibition: 51.3%
[9]
  Activity: 41.23%
[10]
  Activity: 5.21%
[11]
  Activity: 69.78%
[12]
  Activity: 1.22%
[4]
  IC50: 0.91 µM
[18]
  Activity: Active
[13]
  Activity: 1.27%
[5]
  IC50: 1.28 µM
[19]
  IC50: 2.74 µM

## O=C1OCC2=C1C(c1ccc(-c3ccc(-c4ccc(OC(F)(F)F)cc4)cc3)cc1)c1c(-c3ccccc3)n[nH]c1N2 (stereo unspecified)
[1]
  IC50: 4.07 µM
[2]
  IC50: 2.23 µM
[3]
  IC50: 1.77 µM
[4]
  IC50: 0.98 µM
[5]
  IC50: 1.12 µM

## O=C1OCC2=C1C(c1ccc(-c3ccc(-c4ccc(OC(F)(F)F)cc4)cc3)cc1)c1cc3[nH]ccc3cc1N2 (stereo unspecified)
[1]
  IC50: 5.37 µM
[2]
  IC50: 7.41 µM
[3]
  IC50: 9.33 µM
[4]
  IC50: 5.12 µM
[5]
  IC50: 6.02 µM
